# Experimental data reported in ChEMBL document CHEMBL1138748, “A prodrug approach toward the development of water soluble fluoroquinolones and structure--activity relationships of quinoline-3-carboxylic acids” (2004).
# How the values were obtained:
# Format in all cases: functional
# [1] = tested on: Pseudomonas aeruginosa; assay: Antibacterial activity against Pseudomonas aeruginosa strain 27853
# Outline: (§1)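 Broth microdilution MIC run to NCCLS standards: serial 2-fold dilutions in cation-adjusted Mueller–Hinton broth, inoculum ~5 × 10^5 CFU/mL, incubated 35 °C for 18–24 h. Trays were read by eye, and the MIC was taken as the lowest concentration giving complete growth inhibition (no visible turbidity).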
# [2] = tested on: Escherichia coli; assay: Antibacterial activity against Escherichia coli strain 25922; outline: as §1
# [3] = tested on: Enterococcus faecalis; assay: Antibacterial activity against Enterococcus faecalis strain 29212; outline: as §1
# [4] = tested on: Staphylococcus aureus; assay: Antibacterial activity against Staphylococcus aureus strain 29213; outline: as §1
# [5] = tested on: Staphylococcus aureus; assay: Antibacterial activity against Staphylococcus aureus strain St au 33591 MRSA; outline: as §1
# [6] = tested on: Staphylococcus aureus; assay: Antibacterial activity against Staphylococcus aureus strain St au 29213; outline: as §1
# [7] = tested on: Escherichia coli; assay: Antibacterial activity against Escherichia coli; outline: as §1
# [8] = tested on: Enterococcus faecalis; assay: Antibacterial activity against Enterococcus faecalis; outline: as §1
# [9] = tested on: Pseudomonas aeruginosa; assay: Antibacterial activity against Pseudomonas aeruginosa; outline: as §1
# [10] = tested on: Staphylococcus aureus; assay: Antibacterial activity against methicillin resistant Staphylococcus aureus
# Outline: (§2)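 Broth microdilution per NCCLS standards: serial 2-fold dilutions in cation-adjusted Mueller–Hinton broth, inoculum ~5 × 10^5 CFU/mL, 35 °C for 18–24 h, visual read; MIC = lowest concentration giving complete growth inhibition (no visible turbidity). Reference strains, e.g. S. aureus 29213 (susceptible) and 33591 (MRSA).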
# [11] = tested on: Staphylococcus aureus; assay: Antibacterial activity against methicillin susceptible Staphylococcus aureus; outline: as §2
SMILES,MIC [1] [µg/mL],MIC [2] [µg/mL],MIC [3] [µg/mL],MIC [4] [µg/mL],MIC [5] [µg/mL],MIC [6] [µg/mL],MIC [7] [µg/mL],MIC [8] [µg/mL],MIC [9] [µg/mL],MIC [10] [µg/mL],MIC [11] [µg/mL]
O=C(O)c1cn(-c2ccc(O)cc2)c2cc(N3CCNCC3)c(F)cc2c1=O,1.56,0.4,6.25,0.78,0.4,–,–,–,–,–,–
CN1CCN(c2cc3c(cc2F)c(=O)c(C(=O)O)cn3-c2ccc(O)cc2)CC1,0.78,< 0.05,0.78,–,0.2,0.1,0.05,0.78,0.78,0.1,0.1
CN1CCN(c2cc3c(cc2F)c(=O)c(C(=O)O)cn3-c2ccc(OP(=O)(O)O)cc2)CC1,–,–,–,–,–,–,0.2,25,50,0.78,1.56
O=C(O)c1cn(C2CC2)c2cc(N3CCNCC3)c(F)cc2c1=O [CIPROFLOXACIN],–,–,–,–,–,–,–,1,–,0.5,0.25
